Bioassay records deposited in PubChem BioAssay by The Scripps Research Institute Molecular Screening Center.
In the library only some 2.3% were active in any assay of this set; here they are far more common.
PRMT1 inh: PRMT1 (human) inhibition, primary screen; Q99873; recombinant PRMT1, activity-based probe fluorescence polarization; inhibition, % at 2.79 µM; 370,000 compounds, 1.3% hits;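 active = inhibition above about 21% made by adding two undisclosed values, limit read from the data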
Target sequence (Q99873 whole entry, looked up): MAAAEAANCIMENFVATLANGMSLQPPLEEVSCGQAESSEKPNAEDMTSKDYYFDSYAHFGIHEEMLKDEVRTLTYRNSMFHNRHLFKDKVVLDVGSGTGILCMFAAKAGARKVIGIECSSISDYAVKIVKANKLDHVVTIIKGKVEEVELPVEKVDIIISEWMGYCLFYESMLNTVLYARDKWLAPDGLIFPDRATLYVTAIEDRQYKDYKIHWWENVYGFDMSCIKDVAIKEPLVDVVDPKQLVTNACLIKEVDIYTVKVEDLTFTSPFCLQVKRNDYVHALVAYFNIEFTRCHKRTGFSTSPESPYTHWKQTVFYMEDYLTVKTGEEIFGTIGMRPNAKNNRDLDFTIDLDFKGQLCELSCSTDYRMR
GSTO1 counter: counter-screen for RBBP9 inhibitors: inhibitors of human GSTO1; P78417; recombinant GSTO1, activity-based probe fluorescence polarization; inhibition, % at 5.96 µM; 300,000 compounds, 1.1% hits; AID 1974;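 active = inhibition above the campaign mean inhibition plus 3 SD, cut at about 35% in these data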;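 note: 0% = GSTO1-1 with DMSO and 100% = wells lacking GSTO1-1 enzyme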
PME-1 primary: PME-1 (human) inhibition. Q9Y570. recombinant PME-1, FP-Rh probe fluorescence polarization. inhibition, % at 5.9 µM. 320,000 compounds, 0.53% hits. AID 2130;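 active = inhibition above the campaign mean of all compounds plus 3 SD, cut at about 26% in these data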;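 note: competitive labeling of PME-1 active site by serine hydrolase directed probe; 0% = PME-1 with DMSO and 100% = wells lacking PME-1 enzyme; inhibitors block probe labeling so polarization falls and inhibition rises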
Fam108B counter: blocks mouse Fam108B hydrolase in RBBP9 counter-screen; recombinant Fam108B, FP-Rh probe fluorescence polarization; inhibition, % at 9.51 µM; 300,000 compounds, 0.33% hits; AID 1947;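 active = inhibition above the screen mean inhibition plus 3 SD, computed separately per campaign, cut at about 18% in these data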;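 note: inhibitors lower polarization as less probe binds the enzyme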
PAD4 FP inh: inhibitors of human PAD4; 330,000 compounds, 0.41% hits; inhibition, % at 6.36 µM; AID 485272; recombinant PAD4, RCA probe fluorescence polarization; Q9UM07;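 active = percent inhibition above a cutoff equal to the mean of all tested compounds plus 3 SD, cut at about 15% in these data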;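 note: 0% = PAD4 with RCA probe and DMSO and 100% = probe without PAD4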
RBBP9 inh: blocks human serine hydrolase RBBP9. O75884. recombinant RBBP9, FP-Rh probe fluorescence polarization. inhibition, % at 7.94 µM. 220,000 compounds, 0.2% hits;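 active = inhibition above the campaign mean of all tested compounds plus 3 SD, cut at about 14% in these data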;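 note: plate controls were DMSO wells with RBBP9 for no effect and wells lacking RBBP9 protein for full effect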
Target sequence (O75884 whole entry, looked up): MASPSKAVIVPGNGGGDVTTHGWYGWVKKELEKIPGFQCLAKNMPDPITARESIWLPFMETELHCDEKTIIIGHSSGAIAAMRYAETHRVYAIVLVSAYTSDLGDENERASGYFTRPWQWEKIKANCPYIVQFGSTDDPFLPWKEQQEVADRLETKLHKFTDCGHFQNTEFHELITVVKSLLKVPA
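Test system: recombinant human RBBP9; Timing: 30 min then 45 min, 25 °C; Detection: fluorescence polarization; Control set: RBBP9 with DMSO as uninhibited control, no-protein wells as full inhibition; Compound dosing: one concentration, 7.94 µM nominal, 0.794% DMSO; Probe or stimulus: FP-Rh activity-based probe, 375 nM before mixing.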
GSTO1 inh conf: confirmation of human GSTO1 inhibitors; 2,400 compounds, 54% hits; inhibition, % at 5.96 µM; shares compounds with GSTO1 counter; recombinant GSTO1, probe fluorescence polarization;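 active = inhibition above the primary screen's cutoff, its mean inhibition plus 3 SD, cut at about 35% in these data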;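 note: loss of polarization as inhibitors block binding of rhodamine sulfonate ester activity probe; 0% = GSTO1 with DMSO and 100% = wells lacking GSTO1 enzyme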
GSTO1 recomb ABPP: inhibitors of recombinant human GSTO1. shares compounds with GSTO1 counter. gel ABPP SE-Rh probe fluorescence. inhibition, % at 1 µM. 130 compounds, 30% hits. AID 463110;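 active = inhibition of the enzyme GSTO1 above about 75%, limit read from the data; inactive = inhibition below that limit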
* marks the source's active call; other numbers are inactive results; x = no result shown.

SMILES	PRMT1 inh	GSTO1 counter	PME-1 primary	Fam108B counter	PAD4 FP inh	RBBP9 inh	GSTO1 inh conf	others
Cc1cc2cc(CN(Cc3ccc4c(c3)OCO4)C(=O)c3ccco3)c(=O)[nH]c2cc1C	x	10	-6	-2	0	-2	x
CCOc1ccc(/C=N/NC(=S)Nc2c(C)cccc2C)cc1	0	-2	-4	1	4	1	x
CC1(OC(=O)C2CCCC2)C(=O)C=C2C=C3CCCCN3C=C2C1=O (centres undefined)	x	51*	4	11	0	x	11
CN(C)c1cccc(NC(=O)c2cccc3ccccc23)c1	-7	38*	-4	-2	-3	x	5
O=C(NCc1ccc2[nH]c3c(c2c1)CCCC3)N1CCOCC1	x	49*	2	2	-17	-3	59*
Cc1ccc(Nc2c(-c3ccccc3)nc3cnccn23)cc1	-2	-8	3	5	-1	3	x
CCN1/C(=C/c2ccc3cccc(C)c3[n+]2CC)Sc2ccccc21	-15	1	-8	-7	-37	-9	x
O=C(CSc1ccc(Cl)cc1)NC1=NN(c2ccccc2)C(=O)C1	1	42*	8	5	15*	x	6
COc1cc(C(c2c(C(=O)O)[nH]c3ccccc23)c2c(C(=O)O)[nH]c3ccccc23)ccc1OCc1ccccc1	-1	0	-2	-3	-3	x	x
C/C(=C\C(=O)c1ccccc1)Nc1ccc(O)cc1	31*	78*	13	4	50*	12	8
CCOC(=O)N1CCN(C(=O)c2cccn3c(=O)c4c5c(sc4nc23)CCCC5)CC1	2	-1	2	6	-6	-4	x
C=CCN1C(=O)/C(=C2/Sc3ccc(OC)cc3N2C)SC1=NCc1ccccc1	0	1	6	-4	-5	1	x
COc1ccc(C(C(=O)NC2CCCCC2)N(C(=O)CCl)c2ccc(Cl)cc2)cc1 (centres undefined)	x	97*	-5	4	3	-9	89*	GSTO1 recomb ABPP=91*
COC(=O)c1cc2occc2n1CC(=O)N(C)C1CCCCC1	7	5	-3	2	0	-13	x
O=C(NCC(c1ccc(F)cc1)N1CCOCC1)c1ccc(-c2ccccc2)cc1 (centres undefined)	-3	x	x	x	1	x	x
O=c1c(-c2ccc([N+](=O)[O-])cc2)coc2c(O)c(O)ccc12	38*	53*	-7	1	3	-3	25
COC(=O)\C(C(C)=O)=C(/C=C/C=C/C=C/N(C)C)N(C)C	12	38*	-9	1	4	-7	-44
O=C1C(=O)c2ccccc2C(O)=C1CCCCl	x	68*	6	4	3	-1	73*
Cc1ccc(N(CC2CO2)S(=O)(=O)c2ccc([N+](=O)[O-])cc2)cc1 (centres undefined)	-4	88*	5	3	2	x	85*	GSTO1 recomb ABPP=45
C=CCN1C=C2C(=O)C(C)(OC(=O)c3ccco3)C(=O)C(C=C)=C2C=C1C1CC1 (centres undefined)	x	39*	6	7	13	x	12
CCc1nc(Nc2ccncc2)c2oc3ccccc3c2n1	-3	-22	1	0	0	-9	x
CCC1=NNc2cccc3c(OC)ccc1c23	x	73*	23	14	37*	3	27
CCN(c1ccccc1)S(=O)(=O)c1cc(NC(=O)CSc2n[nH]c(=O)[nH]c2=O)ccc1Cl	1	52*	-6	13	2	-24	67*
CN1CCN(C2=C(Cl)C(=O)C(c3cnc(N4CCCCC4)s3)=C(Cl)C2=O)CC1	x	84*	12	6	23*	3	19
CC(=O)N(C1=C(N)C(=O)c2ccccc2C1=O)c1ccccc1	4	59*	3	-2	1	x	27
SMILES	PRMT1 inh	GSTO1 counter	PME-1 primary	Fam108B counter	PAD4 FP inh	RBBP9 inh	GSTO1 inh conf	others
Cc1ccc(C23CC4CC(CC(C(N)=O)(C4)C2)C3)cc1	0	3	-1	1	-3	x	x
COC(CN(C(=O)CCl)C(C(=O)NC1CCCCC1)c1ccc(Cl)cc1)OC (centres undefined)	1	73*	5	-5	0	-5	98*	GSTO1 recomb ABPP=52
COC(=O)c1ccccc1NC(=O)C1CCN(S(=O)(=O)c2cc(C)ccc2OC)CC1	2	74*	3	0	-5	-5	1
Cc1nc2[nH]c(=S)[nH]c(=O)c2nc1C	1	x	x	x	x	x	x
O=C(O)C1OC(Oc2c(-c3ccc(O)c(O)c3)oc3cc(O)cc(O)c3c2=O)C(O)C(O)C1O (centres undefined)	x	34	-19	-3	-4	-12	x
Cc1c(-c2ncn[nH]2)sc(C#N)c1-c1ccccc1	2	-2	0	0	-4	-12	x
CC(=O)Oc1ccc(-c2cccc(C(=O)OCC(=O)Nc3ccccc3Oc3ccccc3)c2)cc1	1	-1	-7	-6	-6	1	x
Cc1ccc(N=C(NO)c2nonc2N)c(C)c1	-2	8	-2	2	-2	-1	x
O=S(=O)(Nc1ccc(O)c2ccccc12)c1ccc(F)cc1	16	64*	4	5	3	x	11
CCOC(=O)/C(C#N)=C\C1=C(N2CCCC2)CC(C)(CC)OC1 (centres undefined)	-2	-2	7	3	4	5	x
CC(=O)c1ccc(-n2c(-c3cc(-c4ccco4)[nH]n3)n[nH]c2=S)cc1	12	0	-8	3	2	-9	x
COC(=O)C1(C)Cc2cc(OC(C)=O)c(OC(C)=O)cc2N1 (centres undefined)	x	66*	0	3	-10	4	24
CCCCCCN(C(=O)CCl)c1ccccc1	4	83*	4	0	6	-2	97*	GSTO1 recomb ABPP=83*
CCCCCCCN(C(=O)CCl)c1cccc(C)c1	0	97*	-4	0	2	-13	96*	GSTO1 recomb ABPP=73
O=C1OC(c2ccccc2)(c2cc(Br)c(O)c(Br)c2)c2ccccc21 (centres undefined)	0	x	x	x	x	x	x
Cc1cc2ncn(/N=C/c3ccc([N+](=O)[O-])s3)c2cc1C	-2	15	7	12	-7	-1	x
CN(C)c1ccc(N2CN=C3SCC(=O)N3C2)cc1	6	72*	-1	8	12	9	4
O=C(NC1CCCCC1)C(c1ccccc1F)N(Cc1ccco1)C(=O)c1ccccn1 (centres undefined)	-2	38*	-4	2	-4	x	7
